Screening data from PubChem BioAssay.
In the library only some 2.6% were active in any assay of this set; here they are far more common.
RAD52 inh – inhibitors of human RAD52 DNA annealing; inhibition, % at 18.7 µM; P43351; 0.46% of 360,000 active; recombinant RAD52 DNA annealing, FRET fluorescence;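 active means every replicate showing at least 50% inhibition; inconclusive means mean inhibition at least 50% but not in every replicate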
GSIS activator – GLuc luminescence reporter in INS-1E cells, primary screen for activators of glucose-dependent secretion of insulin. INS-1E GLuc reporter insulin secretion, 2-3 h. 0.61% of 370,000 active. activation, % at 16.6 µM;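 active means lowest replicate activation of at least 40%, so every replicate reaches that level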;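 further: 0% = median of neutral control wells and 100% = median of IBMX positive control wells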
AF4-AF9 inh – MLL-AF4/AF9 protein interaction inhibition | P42568 | AlphaScreen, biotin-AF4 peptide binding to FLAG-AF9 | inhibition, % at 10 µM | 0.47% of 350,000 active;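 active means every replicate reaching a set inhibition limit, whatever the replicate mean, cut at about 25% in these data; inconclusive means mean inhibition reaches that limit but some replicates miss it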;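 further: 0% = plate neutral control median and 100% = total signal loss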
RAD54 inh – inhibitors of human RAD54 branch migration; inhibition, % at 10.4 µM; Q92698; RAD54 Holliday junction branch migration, FAM/BHQ fluorescence; AID 602329; 0.14% of 360,000 active;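 active means mean normalized replicate activity at least 40 and at least half of replicates scoring 40 or more; inconclusive means only one of the two criteria met; inactive means mean below 40 and under half of replicates reaching 40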;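 further: 0% = median of neutral control wells and 100% = median of positive control wells; inhibitors cause a drop in the FAM fluorescence signal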
rRNA inh HTS – selective bacterial rRNA inhibition in E. coli; E. coli WT GFP vs humanized-ribosome RFP mutants, fluorescence, 24 h; hits give low values; DMSO median 0, no signal -100; GFP signal change (wild-type ribosome), % (no concentration beside the values); 1.6% of 350,000 active;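 active means significant combined selectivity score with lowered wild-type GFP, culture density cut under 30%, mutant RFP and density less affected; inactive means any of these conditions unmet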
E-sel inducer – induces E-selectin expression in human endothelial cells; activation, % at 7.58 µM; 0.37% of 260,000 active; HUVEC E-selectin immunofluorescence imaging; normalized: neutral wells 0, TNF-alpha wells 100;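 active means mean E-selectin-positive cell signal at least 10% of the positive control, reached in at least 60% of replicates, without over 20% cell loss; inconclusive means no rule given, readout overlaps actives, possibly toxicity-flagged; inactive means the rest, including those meeting only one limit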
Target sequence (P16581 whole entry, looked up): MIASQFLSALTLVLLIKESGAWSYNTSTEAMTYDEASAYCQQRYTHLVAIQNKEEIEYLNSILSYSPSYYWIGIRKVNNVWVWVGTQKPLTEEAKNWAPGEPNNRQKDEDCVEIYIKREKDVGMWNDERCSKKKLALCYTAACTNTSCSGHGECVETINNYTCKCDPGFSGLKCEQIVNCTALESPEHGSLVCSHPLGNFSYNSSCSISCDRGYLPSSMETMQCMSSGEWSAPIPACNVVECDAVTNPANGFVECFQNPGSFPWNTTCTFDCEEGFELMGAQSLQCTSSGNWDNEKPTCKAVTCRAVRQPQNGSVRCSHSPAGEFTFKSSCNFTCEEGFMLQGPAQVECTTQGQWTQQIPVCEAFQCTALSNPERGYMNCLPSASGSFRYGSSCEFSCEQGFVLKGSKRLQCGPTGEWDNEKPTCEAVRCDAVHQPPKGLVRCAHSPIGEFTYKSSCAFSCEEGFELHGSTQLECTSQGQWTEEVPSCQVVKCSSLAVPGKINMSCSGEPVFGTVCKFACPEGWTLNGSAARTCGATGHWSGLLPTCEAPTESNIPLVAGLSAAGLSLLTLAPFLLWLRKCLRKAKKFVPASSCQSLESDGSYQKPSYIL
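Read-out basis: % PE-positive cells; Test system: HUVEC primary endothelial cells; Technique: immunofluorescence imaging; Dosing: single-point compound dose.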
Starred values were filed as active, the others as inactive; ? = inconclusive; nt = not tested or not shown.

SMILES	RAD52 inh	GSIS activator	AF4-AF9 inh	RAD54 inh	rRNA inh HTS	E-sel inducer
O=C(C[C@H]1CC[C@@H](NC(=O)c2ccc(F)cc2)[C@H](CO)O1)NCc1ccncn1	-4	-5	0	6	2	1
CCCSc1cc(NCCOC(=O)CCC)c([N+](=O)[O-])c2nonc12	nt	14	nt	nt	nt	nt
COc1ccc(S(=O)(=O)Nc2cccc3c2O[C@@H](CN(C)C(=O)Nc2c(C)noc2C)[C@H](C)CN([C@@H](C)CO)C3=O)cc1	-3	-14	0	0	0	-10
O=C1CC[C@@H](CN(Cc2ccccc2)Cc2cn[nH]c2-c2cc3ccccc3o2)N1	-11	-25	4	0	-24*	2
Cc1[nH]n(-c2ccccc2)c(=O)c1N=Nc1ccc(C(=O)O)cc1	-17	5	-22	10	3	1
O=C(O)c1c(C(=O)O)c(-c2ccc(Cl)c(Cl)c2)n2c1CSC2	-30	nt	-3	-14	10	58*
COc1ccc2c3c([nH]c2c1)[C@@H](CO)N(C(=O)Nc1ccccc1F)CC31CN(C(=O)C2CC2)C1	nt	-2	nt	nt	0	nt
COc1ccc(C)cc1NCc1cc(=O)oc2cc(-c3ccccc3)c(O)cc12	nt	107*	nt	nt	nt	nt
COc1ccc(-c2nc(N)nc(C)c2-c2ccc(Cl)cc2)c(O)c1	-10	-11	7	-7	-40	59*
Cc1ccc(-c2[nH]nc3c2C(c2cccnc2)C(C#N)=C(N)O3)cc1 (centres undefined)	nt	78*	nt	-2	nt	nt
COc1cccc(NC(=O)Nc2ccc3c(c2)C(=O)N(C)C[C@@H](OC)[C@@H](C)CN(CC2CC2)[C@@H](C)CO3)c1	70*	5	9	-12	-2	0
O=S(=O)(NCC[C@@H]1CC[C@H](NS(=O)(=O)c2cccc(F)c2)[C@H](CO)O1)c1cccc(F)c1	-3	-5	-2	nt	-2	0
CCOC(=O)c1c(-c2ccccc2)oc2ccc(O)c(CN(C)C)c12	nt	nt	nt	24	nt	nt
CCC(/C=C1\Sc2ccc(OC)cc2N1CC)=C\c1sc2ccc(OC)cc2[n+]1CCCS(=O)(=O)[O-]	-17	0	3	5	6	0
CC(C)[C@H]1C(=O)N[C@@H](c2ccccc2)CC=CC[C@H](C)Oc2ccccc2C(=O)N1C (mixture of isomers)	nt	-8	nt	nt	-9	nt
Cc1noc(C)c1NC(=O)Nc1cccc2c1O[C@@H](CN(C)Cc1ccc(C(F)(F)F)cc1)[C@H](C)CN([C@@H](C)CO)C2=O	7	-9	-1	0	-4	252*
O=S1(=O)CC(N2CCN(Cc3ccccc3F)CC2)CN1Cc1cn(Cc2ccc(Cl)cc2)nn1 (centres undefined)	-13	-29	-2	nt	-19*	3
NNc1ncnc2scc(-c3ccc(Cl)cc3)c12	-114	8	3	8	-1	0
CC(C)(C)OC(=O)N1CCCN(C(=O)c2ccc(Cl)cc2)CC1	-10	192*	-1	-6	5	0
CC=Cc1ccc2n(c1=O)C[C@@H]1[C@@H](CO)[C@H](C(=O)NCc3ccccn3)[C@H]2N1CCC (mixture of isomers)	96*	8	0	-3	3	-2
C[C@H](CO)N1C[C@H](C)[C@H](CN(C)S(=O)(=O)c2ccccc2F)OCc2ccccc2-c2ccccc2C1=O	18	-4	1	0	-5	0
O=C(O)c1cccc(S(=O)(=O)Nc2cccc3ccccc23)c1	0	22	-6	-15	-4	nt
C[C@H](CO)N1C[C@H](C)[C@H](CN(C)C(=O)Nc2ccc3c(c2)OCO3)Oc2cc(C#Cc3cccnc3)ccc2S1(=O)=O	-21	-1	7	8	-6	2
CCNc1nc(Oc2ccc(C#N)cc2)cc(C(F)(F)F)n1	-13	105*	-2	nt	15	nt
c1ccc(OCCn2c(-c3ccco3)nc3ccccc32)cc1	-50	26	7	3	-46*	nt
SMILES	RAD52 inh	GSIS activator	AF4-AF9 inh	RAD54 inh	rRNA inh HTS	E-sel inducer
COc1ccc(CNc2ccc(C)c(C)c2)c(OC)c1OC	-2	-34	12	nt	-20*	2
CCCCCn1c(N(C)Cc2ccccc2)nc2c1c(=O)[nH]c(=O)n2C	-14	40*	-4	-14	-8	0
O=C(NCc1cccnc1)C1CC(c2ccccc2Cl)=NO1 (centres undefined)	-18	7	-1	1	10	0
CO[C@H]1CN(C)C(=O)c2ccc(NC(=O)Nc3ccc(Cl)c(Cl)c3)cc2OC[C@H](C)NC[C@@H]1C	51*	-7	11	-3	-60	0
O=C(COC(=O)c1ccccc1O)Nc1cccnc1Cl	nt	14	nt	nt	nt	nt
O=C(Cn1c(=O)n(Cc2ccco2)c(=O)c2c3c(sc21)CCCCC3)c1ccccc1	-7	-3	2	6	-19*	nt
CC1([N+](=O)[O-])COC(c2cccc3ccccc23)OC1 (centres undefined)	-12	-7	-1	10	-22*	0
COc1ccc(C(=O)Oc2ccc(/C=N/O)cc2)cc1	-19	-11	nt	-6	-26*	nt
COc1cc(CN2CC3(CN(S(=O)(=O)c4cn(C)cn4)C3)c3c(n(C)c4cc(OC)ccc34)[C@@H]2CO)cc(OC)c1	-20	-11	8	nt	-3	0
CO[C@H]1CN(C)C(=O)c2cc(NC(=O)Nc3ccccc3F)ccc2OC[C@H](C)N(C(C)=O)C[C@H]1C	2	-15	-1	-10	0	1
C[C@@H]1CCCCO[C@@H](CN(C)C(=O)Nc2cccc3ccccc23)[C@H](C)CN([C@H](C)CO)C(=O)c2cc(NS(=O)(=O)c3cccs3)ccc2O1	-26	2	4	-9	-3	0
COc1ccc(NC(=O)Nc2ccc3c(c2)CC(=O)N([C@H](C)CO)C[C@H](C)[C@H](CN(C)Cc2ccc4c(c2)OCO4)O3)cc1	1	-6	-1	6	2	0
COc1nc(Nc2cccc(F)c2)nc(OC)n1	-5	nt	-4	0	12	nt
COc1c(-c2ccc(O)c(O)c2)oc2cc(O)cc(O)c2c1=O	-18	70*	-4	21	nt	nt
Cc1cc2oc(C(=O)N3CCN(Cc4ccccc4)CC3)c(C)c2cc1C	-15	-13	nt	nt	-46*	nt
CCCc1cc(=O)[nH]c(Nc2ccc3c(c2)OCCO3)n1	-12	-3	-1	3	-16*	-1
CCC(=O)N(C)C[C@H]1Oc2ncc(C#CCC(C)C)cc2C(=O)N([C@@H](C)CO)C[C@@H]1C	5	-8	-3	-39	0	0
C[C@@H]1CN([C@@H](C)CO)C(=O)c2cccc(NC(=O)Nc3ccc(F)cc3)c2O[C@H]1CN(C)CC1CCCCC1	-7	-14	4	0	-10	58*
COc1ccc(Nc2c3c(nc4ccccc24)CCCC3)cc1OC	14	15	10	nt	6	0
CCCCNC(=O)CSc1nc2c(sc(=S)n2-c2cc(Cl)ccc2OC)c(=O)[nH]1	-8	nt	-1	-12	-2	?
COc1cccc(CN(Cc2cccnc2)S(=O)(=O)c2ccc(-n3cnnn3)c(C)c2)c1	-5	-11	-1	-6	-25*	nt
